What was measured:
[1] = target: Proto-oncogene tyrosine-protein kinase Src (Homo sapiens) (UniProt P12931); assay: Inhibition of SRC at 1 uM
[2] = target: T1, Tyrosine-protein kinase JAK3 (Homo sapiens) (UniProt P52333); assay: Inhibition of JAK3 JH1 catalytic domain at 1 uM
T1 sequence (whole entry): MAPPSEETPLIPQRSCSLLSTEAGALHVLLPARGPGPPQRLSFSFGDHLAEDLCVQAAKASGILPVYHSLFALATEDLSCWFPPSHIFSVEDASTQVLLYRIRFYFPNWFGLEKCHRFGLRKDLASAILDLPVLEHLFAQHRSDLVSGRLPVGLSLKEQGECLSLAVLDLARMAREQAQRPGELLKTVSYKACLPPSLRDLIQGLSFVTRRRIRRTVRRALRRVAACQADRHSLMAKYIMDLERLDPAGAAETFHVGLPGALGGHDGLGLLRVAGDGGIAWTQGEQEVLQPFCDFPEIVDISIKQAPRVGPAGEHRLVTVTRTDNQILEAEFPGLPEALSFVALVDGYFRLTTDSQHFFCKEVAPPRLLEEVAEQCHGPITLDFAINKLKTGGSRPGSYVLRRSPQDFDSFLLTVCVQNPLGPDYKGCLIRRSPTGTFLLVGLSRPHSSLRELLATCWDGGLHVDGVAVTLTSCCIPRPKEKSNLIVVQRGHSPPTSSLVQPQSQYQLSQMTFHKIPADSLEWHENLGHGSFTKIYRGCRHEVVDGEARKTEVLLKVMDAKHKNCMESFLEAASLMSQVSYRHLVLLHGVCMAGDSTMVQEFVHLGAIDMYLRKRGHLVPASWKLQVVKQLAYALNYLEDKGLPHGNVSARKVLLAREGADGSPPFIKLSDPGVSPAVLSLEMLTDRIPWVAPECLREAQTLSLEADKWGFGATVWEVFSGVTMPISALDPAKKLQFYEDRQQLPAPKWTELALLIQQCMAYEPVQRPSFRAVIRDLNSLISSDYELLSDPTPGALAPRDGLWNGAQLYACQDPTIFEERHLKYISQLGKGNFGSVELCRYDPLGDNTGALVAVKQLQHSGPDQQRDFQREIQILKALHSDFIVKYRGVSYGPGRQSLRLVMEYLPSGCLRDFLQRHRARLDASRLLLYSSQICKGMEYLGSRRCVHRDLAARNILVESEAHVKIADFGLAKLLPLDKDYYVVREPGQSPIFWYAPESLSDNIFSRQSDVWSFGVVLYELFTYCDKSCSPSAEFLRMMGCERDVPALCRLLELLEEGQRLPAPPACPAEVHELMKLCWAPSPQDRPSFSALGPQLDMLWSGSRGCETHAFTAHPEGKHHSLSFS
Procedure, shortened: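 Single-concentration screen on the Ambit KINOMEscan platform, run against a panel of 250–400 kinases. Per-kinase inhibition was also summarized as S(90), the fraction of kinases inhibited by more than 90%.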

[3] = target: Dual specificity protein kinase CLK1 (Homo sapiens) (UniProt P49759); assay: Inhibition of CLK1 at 1 uM
Procedure, shortened: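 Ambit KINOMEscan screen at a single concentration across a 250–400 kinase panel, recorded as percent inhibition. Selectivity was expressed as S(90), the fraction of kinases inhibited >90%.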

[4] = target: Epithelial discoidin domain-containing receptor 1 (Homo sapiens) (UniProt Q08345); assay: Inhibition of DDR1 at 1 uM
Procedure, shortened: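 Single-concentration screen using Ambit Bioscience KINOMEscan technology across a panel of 250–400 kinases. Per-kinase inhibition from this screen was summarized as S(90), the fraction of kinases inhibited by more than 90%.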

[5] = target: T2, Phosphatidylinositol 3-kinase C2 domain-containing subunit gamma (Homo sapiens) (UniProt O75747); assay: Inhibition of PIK3C2G at 1 uM
T2 sequence (whole entry): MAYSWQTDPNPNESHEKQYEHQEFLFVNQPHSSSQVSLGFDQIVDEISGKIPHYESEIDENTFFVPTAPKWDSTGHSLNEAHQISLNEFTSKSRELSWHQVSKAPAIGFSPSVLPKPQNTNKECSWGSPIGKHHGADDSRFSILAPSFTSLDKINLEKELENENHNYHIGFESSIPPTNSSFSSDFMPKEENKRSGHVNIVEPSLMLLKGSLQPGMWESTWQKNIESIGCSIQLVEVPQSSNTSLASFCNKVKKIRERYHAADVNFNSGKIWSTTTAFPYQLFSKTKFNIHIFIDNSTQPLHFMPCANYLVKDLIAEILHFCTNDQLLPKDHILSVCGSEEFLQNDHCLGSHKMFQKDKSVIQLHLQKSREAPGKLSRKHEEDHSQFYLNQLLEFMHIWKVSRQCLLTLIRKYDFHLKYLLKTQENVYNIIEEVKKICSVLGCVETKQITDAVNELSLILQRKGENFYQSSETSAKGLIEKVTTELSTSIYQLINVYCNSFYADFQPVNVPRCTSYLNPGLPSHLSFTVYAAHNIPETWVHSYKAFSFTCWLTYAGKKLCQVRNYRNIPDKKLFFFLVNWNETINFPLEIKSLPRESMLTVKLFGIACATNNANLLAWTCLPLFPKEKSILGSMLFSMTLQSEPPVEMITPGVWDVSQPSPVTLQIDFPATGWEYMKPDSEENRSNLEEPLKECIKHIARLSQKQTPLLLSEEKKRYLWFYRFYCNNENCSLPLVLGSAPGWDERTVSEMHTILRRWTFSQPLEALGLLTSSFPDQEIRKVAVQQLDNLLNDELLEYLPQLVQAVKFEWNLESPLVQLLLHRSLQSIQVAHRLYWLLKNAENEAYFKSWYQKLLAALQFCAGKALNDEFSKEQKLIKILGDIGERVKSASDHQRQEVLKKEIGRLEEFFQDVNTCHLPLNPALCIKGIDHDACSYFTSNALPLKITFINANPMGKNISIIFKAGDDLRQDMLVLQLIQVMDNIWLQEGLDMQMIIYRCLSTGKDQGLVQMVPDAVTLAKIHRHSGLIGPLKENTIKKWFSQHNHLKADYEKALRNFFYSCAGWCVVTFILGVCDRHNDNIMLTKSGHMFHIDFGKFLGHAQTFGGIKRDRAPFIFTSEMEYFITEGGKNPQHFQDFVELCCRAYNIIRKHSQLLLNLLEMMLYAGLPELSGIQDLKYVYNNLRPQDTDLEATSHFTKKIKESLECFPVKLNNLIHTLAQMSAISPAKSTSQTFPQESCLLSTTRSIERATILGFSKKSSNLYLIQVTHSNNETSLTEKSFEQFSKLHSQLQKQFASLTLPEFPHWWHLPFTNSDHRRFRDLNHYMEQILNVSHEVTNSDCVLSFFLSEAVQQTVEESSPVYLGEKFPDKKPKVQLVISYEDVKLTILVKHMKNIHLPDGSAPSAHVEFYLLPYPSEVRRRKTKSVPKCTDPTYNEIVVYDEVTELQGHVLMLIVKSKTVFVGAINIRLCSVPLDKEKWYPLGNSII

[6] = target: Serine/threonine-protein kinase Nek7 (Homo sapiens) (UniProt Q8TDX7); assay: Inhibition of NEK7 at 1 uM
[7] = test system: Mast/stem cell growth factor receptor Kit (Homo sapiens), P10721 [L576P]; assay: Inhibition of KIT L576P mutant at 1 uM
Chain of Mast/stem cell growth factor receptor Kit (Homo sapiens), P10721 [L576P] (P10721 whole entry L576P): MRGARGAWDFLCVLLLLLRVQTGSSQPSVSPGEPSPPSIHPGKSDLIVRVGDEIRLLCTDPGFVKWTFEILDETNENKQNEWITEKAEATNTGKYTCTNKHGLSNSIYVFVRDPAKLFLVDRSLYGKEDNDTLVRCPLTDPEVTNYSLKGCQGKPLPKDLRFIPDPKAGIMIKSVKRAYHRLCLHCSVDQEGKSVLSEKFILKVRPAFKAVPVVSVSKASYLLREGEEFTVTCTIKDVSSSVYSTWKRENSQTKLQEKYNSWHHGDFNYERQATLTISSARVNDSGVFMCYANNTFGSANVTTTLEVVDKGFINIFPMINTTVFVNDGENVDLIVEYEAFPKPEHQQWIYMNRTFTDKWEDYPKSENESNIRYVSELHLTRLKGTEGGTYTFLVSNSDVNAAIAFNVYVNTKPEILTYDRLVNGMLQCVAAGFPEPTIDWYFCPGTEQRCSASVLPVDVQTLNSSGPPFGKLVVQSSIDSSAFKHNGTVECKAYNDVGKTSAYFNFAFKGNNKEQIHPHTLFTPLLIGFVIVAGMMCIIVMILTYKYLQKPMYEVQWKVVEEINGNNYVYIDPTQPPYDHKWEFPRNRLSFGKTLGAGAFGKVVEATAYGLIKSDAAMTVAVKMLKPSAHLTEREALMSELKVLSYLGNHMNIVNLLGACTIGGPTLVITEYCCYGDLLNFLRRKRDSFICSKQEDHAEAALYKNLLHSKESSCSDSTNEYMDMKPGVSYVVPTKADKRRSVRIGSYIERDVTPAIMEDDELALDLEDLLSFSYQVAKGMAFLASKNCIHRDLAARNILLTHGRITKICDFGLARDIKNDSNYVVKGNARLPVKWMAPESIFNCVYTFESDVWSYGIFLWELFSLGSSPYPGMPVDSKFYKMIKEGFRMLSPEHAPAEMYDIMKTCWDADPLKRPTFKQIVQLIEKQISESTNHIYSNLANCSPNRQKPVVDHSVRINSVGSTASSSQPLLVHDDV

Chain of Dual specificity protein kinase CLK1 (Homo sapiens) (P49759 whole entry, looked up): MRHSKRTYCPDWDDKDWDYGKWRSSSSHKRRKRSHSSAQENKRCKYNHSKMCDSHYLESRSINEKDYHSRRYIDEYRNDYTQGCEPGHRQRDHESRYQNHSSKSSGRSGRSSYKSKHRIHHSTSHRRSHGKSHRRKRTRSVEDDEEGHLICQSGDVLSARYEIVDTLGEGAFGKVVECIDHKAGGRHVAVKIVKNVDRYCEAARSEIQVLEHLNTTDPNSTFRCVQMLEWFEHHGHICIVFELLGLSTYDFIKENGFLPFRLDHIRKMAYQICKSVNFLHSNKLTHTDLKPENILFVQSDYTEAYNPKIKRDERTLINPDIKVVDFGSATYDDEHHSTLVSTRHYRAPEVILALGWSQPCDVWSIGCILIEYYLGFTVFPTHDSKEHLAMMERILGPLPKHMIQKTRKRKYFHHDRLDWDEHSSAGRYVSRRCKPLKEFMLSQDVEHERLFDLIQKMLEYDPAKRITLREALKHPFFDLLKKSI
Chain of Proto-oncogene tyrosine-protein kinase Src (Homo sapiens) (P12931 2-536 limits assumed): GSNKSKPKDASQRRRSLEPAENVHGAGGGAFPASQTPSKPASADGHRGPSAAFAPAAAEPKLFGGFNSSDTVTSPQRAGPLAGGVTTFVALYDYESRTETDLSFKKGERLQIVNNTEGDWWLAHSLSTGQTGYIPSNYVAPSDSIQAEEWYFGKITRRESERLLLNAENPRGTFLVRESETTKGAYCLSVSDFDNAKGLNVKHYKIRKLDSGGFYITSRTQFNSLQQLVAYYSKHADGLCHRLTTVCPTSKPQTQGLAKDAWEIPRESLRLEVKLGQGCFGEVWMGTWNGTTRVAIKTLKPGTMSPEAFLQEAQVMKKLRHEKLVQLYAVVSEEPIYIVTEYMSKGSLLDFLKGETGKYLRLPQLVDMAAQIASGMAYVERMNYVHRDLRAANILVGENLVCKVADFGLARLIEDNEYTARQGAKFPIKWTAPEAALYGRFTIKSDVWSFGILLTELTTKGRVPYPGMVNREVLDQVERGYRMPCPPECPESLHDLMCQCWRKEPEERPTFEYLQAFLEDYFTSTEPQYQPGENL
Chain of Epithelial discoidin domain-containing receptor 1 (Homo sapiens) (Q08345 whole entry, the tested form may be a part): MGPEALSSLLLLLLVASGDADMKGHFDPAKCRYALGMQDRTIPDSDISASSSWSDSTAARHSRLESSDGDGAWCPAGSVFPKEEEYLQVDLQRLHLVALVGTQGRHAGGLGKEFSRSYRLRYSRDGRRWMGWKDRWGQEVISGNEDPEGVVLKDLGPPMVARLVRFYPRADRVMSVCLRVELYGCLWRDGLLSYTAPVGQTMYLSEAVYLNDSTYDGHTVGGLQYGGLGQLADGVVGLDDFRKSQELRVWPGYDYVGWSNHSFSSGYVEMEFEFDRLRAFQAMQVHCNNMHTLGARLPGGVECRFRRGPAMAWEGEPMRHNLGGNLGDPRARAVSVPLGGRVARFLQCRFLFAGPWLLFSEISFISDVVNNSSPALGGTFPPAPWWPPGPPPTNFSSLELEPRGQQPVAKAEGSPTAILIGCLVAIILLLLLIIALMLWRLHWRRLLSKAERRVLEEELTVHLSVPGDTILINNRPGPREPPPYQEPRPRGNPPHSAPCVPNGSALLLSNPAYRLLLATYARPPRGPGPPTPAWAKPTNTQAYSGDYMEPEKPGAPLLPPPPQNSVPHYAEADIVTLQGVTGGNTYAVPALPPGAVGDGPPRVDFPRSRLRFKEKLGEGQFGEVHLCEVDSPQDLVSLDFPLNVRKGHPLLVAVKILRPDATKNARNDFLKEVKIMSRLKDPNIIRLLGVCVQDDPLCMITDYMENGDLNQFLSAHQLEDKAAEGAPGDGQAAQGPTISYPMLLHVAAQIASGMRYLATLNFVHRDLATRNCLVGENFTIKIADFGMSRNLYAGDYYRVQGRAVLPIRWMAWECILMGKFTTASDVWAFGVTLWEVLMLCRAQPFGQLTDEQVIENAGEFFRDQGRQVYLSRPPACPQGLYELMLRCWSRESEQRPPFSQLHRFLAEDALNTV
Chain of Serine/threonine-protein kinase Nek7 (Homo sapiens) (Q8TDX7 whole entry, looked up): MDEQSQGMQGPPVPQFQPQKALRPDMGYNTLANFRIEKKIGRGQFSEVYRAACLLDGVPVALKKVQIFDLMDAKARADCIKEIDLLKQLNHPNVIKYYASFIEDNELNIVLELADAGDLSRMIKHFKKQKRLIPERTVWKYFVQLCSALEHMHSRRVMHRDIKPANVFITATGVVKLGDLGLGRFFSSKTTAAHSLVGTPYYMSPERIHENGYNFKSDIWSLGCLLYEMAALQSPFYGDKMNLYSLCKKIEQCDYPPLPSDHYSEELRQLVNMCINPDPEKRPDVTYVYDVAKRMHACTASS

SMILES	inhibition [1] [%]	inhibition [2] [%]	inhibition [3] [%]	inhibition [4] [%]	inhibition [5] [%]	inhibition [6] [%]	inhibition [7] [%]
CN1CCN(c2ccc(-c3cnc4c(c3)N(Cc3cc(Cl)ccc3Cl)CCN4)cn2)CC1	< 50	73	< 50	< 50	< 50	< 50	98
COC1CCN(C(=O)c2ccc(-c3cnc4c(c3)N(Cc3cc(Cl)ccc3C(F)(F)F)CCN4)cc2)CC1	< 50	93.2	< 50	< 50	–	–	–
O=C(c1ccc(-c2cnc3c(c2)N(Cc2cc(Cl)ccc2C(F)(F)F)CCN3)cc1)N1CCCCC1	< 50	79.3	< 50	< 50	–	–	–
FC(F)(F)c1ccc(Cl)cc1CN1CCNc2ncc(-c3ccnc(N4CCNCC4)c3)cc21	< 50	88	< 50	96	< 50	< 50	99
O=C(O)c1ccc(-c2cnc3c(c2)N(Cc2cc(Cl)ccc2C(F)(F)F)CCN3)cc1	< 50	< 50	< 50	< 50	–	–	–
CN1CCN(c2ccc(-c3cnc4c(c3)N(Cc3c(F)ccc(F)c3Cl)CCN4)cn2)CC1	< 50	83	< 50	< 50	< 50	< 50	73
CN1CCN(c2ccc(-c3cnc4c(c3)N(Cc3cc(F)ccc3F)CCN4)cn2)CC1	< 50	86.4	< 50	< 50	< 50	< 50	75

Results, then the molecule that gave them:

inhibition [1] [%]	inhibition [2] [%]	inhibition [3] [%]	inhibition [4] [%]	inhibition [5] [%]	inhibition [6] [%]	inhibition [7] [%]	SMILES
< 50	75	< 50	< 50	< 50	< 50	80	CN1CCN(c2ccc(-c3cnc4c(c3)N(Cc3cc(Cl)ccc3C(F)(F)F)CCN4)cn2)CC1
< 50	88	< 50	< 50	< 50	< 50	90	CC(=O)N1CCN(c2cc(-c3cnc4c(c3)N(Cc3cc(Cl)ccc3C(F)(F)F)CCN4)ccn2)CC1
< 50	98.7	< 50	84	–	–	–	O=C(c1ccc(-c2cnc3c(c2)N(Cc2cc(Cl)ccc2C(F)(F)F)CCN3)cc1)N1CCC(N2CCCC2)CC1
